Measured values: ChEMBL document CHEMBL1275351, “Novel spirotetracyclic zwitterionic dual H(1)/5-HT(2A) receptor antagonists for the treatment of sleep disorders” (J Med Chem, 2010)

What was measured:
[1] = tested on: Rattus norvegicus; test: Hypnotic activity in Sprague-Dawley rat assessed as total sleep time at 1 mg/kg, po administered during active phase; assay type: functional
Procedure, shortened: (§1)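 Male Sprague-Dawley rats (275-300 g) carried implanted telemetric EEG/EMG transmitters and were used 3 weeks after surgery. Oral dosing (2 mL/kg) was given 6 h after lights off (CT18) in a randomized crossover versus vehicle. Recording ran for 5 h in 10 s epochs scored by FFT. n = 8, mean ± SEM; one-way ANOVA with Dunnett's test.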

[2] = tested on: Rattus norvegicus; test: Hypnotic activity in Sprague-Dawley rat assessed as non-rapid eye movement sleep at 10 mg/kg, po administered during active phase; assay type: functional; procedure, shortened: as §1
[3] = tested on: Rattus norvegicus; test: Hypnotic activity in Sprague-Dawley rat assessed as rapid eye movement sleep at 1 mg/kg, po administered during active phase; assay type: functional; procedure, shortened: as §1
[4] = target: Cytochrome P450 2C9 (Homo sapiens, UniProt P11712); test: Inhibition of human CYP2C9 transfected in bactosome expression system by spectrofluorimetry; assay type: ADME
Chain of Cytochrome P450 2C9 (P11712 whole entry): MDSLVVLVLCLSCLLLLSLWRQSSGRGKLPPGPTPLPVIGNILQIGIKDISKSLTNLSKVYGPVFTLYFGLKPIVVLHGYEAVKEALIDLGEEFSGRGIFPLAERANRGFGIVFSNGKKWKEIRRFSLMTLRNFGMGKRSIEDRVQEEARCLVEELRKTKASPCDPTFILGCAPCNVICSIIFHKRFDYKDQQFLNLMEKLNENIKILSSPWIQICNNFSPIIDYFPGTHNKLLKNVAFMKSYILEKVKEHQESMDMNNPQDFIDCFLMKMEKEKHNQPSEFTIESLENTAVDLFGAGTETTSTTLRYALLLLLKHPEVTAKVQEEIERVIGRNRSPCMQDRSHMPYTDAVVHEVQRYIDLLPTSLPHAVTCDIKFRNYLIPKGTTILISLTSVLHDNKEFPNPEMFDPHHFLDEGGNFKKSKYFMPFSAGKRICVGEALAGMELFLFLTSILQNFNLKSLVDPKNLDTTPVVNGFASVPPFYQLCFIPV
Procedure, shortened: (§2)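 Recombinant human CYP Bactosomes (0.1 mg/mL) in 50 mM phosphate buffer, pH 7.4. Compound at 0.1-10 μM was preincubated with fluorogenic substrate for 10 min at 37 °C, and the reaction was started with an NADPH regenerating system. Metabolite fluorescence was followed for 10 min. Substrates: 1A2 ethoxyresorufin 0.5 μM; 2C9 FCA 50 μM; 2C19 BMC 10 μM; 2D6 MMC 10 μM; 3A4 DEF 1 μM or 7-BQ 25 μM. Run in triplicate.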

[5] = Fraction unbound in rat blood; assay type: ADME, tissue-based
[6] = Fraction unbound in rat brain; assay type: ADME, tissue-based
[7] = tested on: Rattus norvegicus; test: Hypnotic activity in Sprague-Dawley rat assessed as rapid eye movement latency period at 3 mg/kg, po administered during active phase; assay type: functional; procedure, shortened: as §1
[8] = tested on: Rattus norvegicus; test: Hypnotic activity in Sprague-Dawley rat assessed as rapid eye movement sleep at 3 mg/kg, po administered during active phase; assay type: functional; procedure, shortened: as §1
[9] = tested on: Rattus norvegicus; test: Hypnotic activity in Sprague-Dawley rat assessed as non-rapid eye movement latency period at 3 mg/kg, po administered during active phase; assay type: functional; procedure, shortened: as §1
[10] = tested on: Rattus norvegicus; test: Hypnotic activity in Sprague-Dawley rat assessed as total sleep time at 10 mg/kg, po administered during active phase; assay type: functional; procedure, shortened: as §1
[11] = target: Cytochrome P450 3A4 (Homo sapiens, UniProt P08684); test: Inhibition of human CYP3A4 transfected in bactosome expression system by spectrofluorimetry; assay type: ADME; procedure, shortened: as §2
Chain of Cytochrome P450 3A4 (P08684 whole entry): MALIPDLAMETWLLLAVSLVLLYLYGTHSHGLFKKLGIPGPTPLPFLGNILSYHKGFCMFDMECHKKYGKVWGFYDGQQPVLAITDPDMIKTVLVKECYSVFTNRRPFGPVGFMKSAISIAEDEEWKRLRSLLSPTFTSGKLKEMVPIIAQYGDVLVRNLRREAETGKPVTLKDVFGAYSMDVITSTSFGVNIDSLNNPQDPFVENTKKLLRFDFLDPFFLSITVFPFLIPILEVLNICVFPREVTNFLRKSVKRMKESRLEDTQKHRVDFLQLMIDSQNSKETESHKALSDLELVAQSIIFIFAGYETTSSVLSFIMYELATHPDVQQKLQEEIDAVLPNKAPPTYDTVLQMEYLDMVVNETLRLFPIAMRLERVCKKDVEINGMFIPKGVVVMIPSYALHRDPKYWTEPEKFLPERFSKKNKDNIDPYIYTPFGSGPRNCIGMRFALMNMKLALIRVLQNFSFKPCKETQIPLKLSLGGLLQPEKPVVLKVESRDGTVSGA

[12] = target: Cytochrome P450 2C19 (Homo sapiens, UniProt P33261); test: Inhibition of human CYP2C19 transfected in bactosome expression system by spectrofluorimetry; assay type: ADME; procedure, shortened: as §2
Chain of Cytochrome P450 2C19 (P33261 whole entry): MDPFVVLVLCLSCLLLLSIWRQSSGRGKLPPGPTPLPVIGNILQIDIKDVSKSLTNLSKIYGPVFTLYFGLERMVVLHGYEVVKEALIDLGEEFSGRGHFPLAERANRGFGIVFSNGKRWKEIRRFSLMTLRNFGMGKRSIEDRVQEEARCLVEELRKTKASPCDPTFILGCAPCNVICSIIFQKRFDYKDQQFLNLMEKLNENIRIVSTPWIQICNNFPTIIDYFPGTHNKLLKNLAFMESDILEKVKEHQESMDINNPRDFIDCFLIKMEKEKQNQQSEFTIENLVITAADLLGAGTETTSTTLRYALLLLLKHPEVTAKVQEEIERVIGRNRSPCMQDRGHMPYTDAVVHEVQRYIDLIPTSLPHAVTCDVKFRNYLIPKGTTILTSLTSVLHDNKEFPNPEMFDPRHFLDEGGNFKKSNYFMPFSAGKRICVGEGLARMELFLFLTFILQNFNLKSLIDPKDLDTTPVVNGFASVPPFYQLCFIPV

[13] = tested on: Rattus norvegicus; test: Hypnotic activity in Sprague-Dawley rat assessed as rapid eye movement latency period at 10 mg/kg, po administered during active phase; assay type: functional; procedure, shortened: as §1
[14] = target: 5-hydroxytryptamine receptor 2A (Rattus norvegicus, UniProt P14842); test: Displacement of [3H]ketanserin from 5HT2A receptor in Sprague-Dawley rat cortical membrane by liquid scintillation counting
Chain of 5-hydroxytryptamine receptor 2A (Rattus norvegicus, UniProt P14842) (P14842 whole entry): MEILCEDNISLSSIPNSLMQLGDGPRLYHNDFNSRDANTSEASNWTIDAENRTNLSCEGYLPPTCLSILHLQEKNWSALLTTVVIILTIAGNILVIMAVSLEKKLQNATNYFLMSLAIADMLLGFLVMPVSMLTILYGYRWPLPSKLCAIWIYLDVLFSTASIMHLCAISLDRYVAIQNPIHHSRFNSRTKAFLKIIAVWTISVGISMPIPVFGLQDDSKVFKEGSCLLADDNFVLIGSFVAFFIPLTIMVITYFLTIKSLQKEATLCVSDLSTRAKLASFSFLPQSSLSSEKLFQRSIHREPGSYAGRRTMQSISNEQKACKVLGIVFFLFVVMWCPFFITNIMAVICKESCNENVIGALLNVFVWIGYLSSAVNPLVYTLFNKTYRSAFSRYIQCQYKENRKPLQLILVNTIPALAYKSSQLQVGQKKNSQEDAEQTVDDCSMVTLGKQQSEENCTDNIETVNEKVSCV
Procedure, shortened: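 Cerebral cortex membranes from male Sprague-Dawley rats (200-250 g), 50 μg/well. Incubated with 1 nM [3H]ketanserin in 50 mM Tris-HCl, 10 mM MgCl2, pH 7.4, for 1 h at 37 °C with shaking. Filtered on PEI-soaked GF/B and counted by scintillation. Nonspecific binding with 10 μM mianserin. Ki by Cheng-Prusoff; mean of two experiments in duplicate.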

[15] = target: Histamine H1 receptor (Rattus norvegicus, UniProt P31390); test: Displacement of [3H]pyrilamine from histamine H1 receptor in Sprague-Dawley rat cortical membrane by liquid scintillation counting
Chain of Histamine H1 receptor (Rattus norvegicus, UniProt P31390) (P31390 whole entry): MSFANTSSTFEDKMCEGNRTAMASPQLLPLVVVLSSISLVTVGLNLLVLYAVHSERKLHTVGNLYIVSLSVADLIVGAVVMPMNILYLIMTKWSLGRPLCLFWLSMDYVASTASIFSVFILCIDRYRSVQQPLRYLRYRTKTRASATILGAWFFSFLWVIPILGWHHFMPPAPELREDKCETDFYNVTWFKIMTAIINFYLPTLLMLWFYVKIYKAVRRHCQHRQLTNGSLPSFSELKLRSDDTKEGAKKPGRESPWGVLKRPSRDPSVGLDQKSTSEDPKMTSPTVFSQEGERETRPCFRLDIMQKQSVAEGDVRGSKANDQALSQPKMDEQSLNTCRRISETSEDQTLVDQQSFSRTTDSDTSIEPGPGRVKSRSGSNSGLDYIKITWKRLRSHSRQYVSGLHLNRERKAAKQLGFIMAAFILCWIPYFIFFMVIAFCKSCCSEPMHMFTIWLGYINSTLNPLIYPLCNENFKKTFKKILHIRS
Procedure, shortened: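 Cerebral cortex membranes from male Sprague-Dawley rats (200-250 g), 150 μg/well. Incubated with 0.6 nM [3H]pyrilamine in 50 mM HEPES, pH 7.4, for 2 h at room temperature. Filtered on PEI-soaked GF/B and counted by scintillation. Nonspecific binding with 10 μM cetirizine. Ki by Cheng-Prusoff; mean of two experiments in duplicate.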

[16] = tested on: Rattus norvegicus; test: Hypnotic activity in Sprague-Dawley rat assessed as non-rapid eye movement latency period at 1 mg/kg, po administered during active phase; assay type: functional; procedure, shortened: as §1
[17] = target: T1, Cytochrome P450 1A2 (Homo sapiens, UniProt P05177); test: Inhibition of human CYP1A2 transfected in bactosome expression system by spectrofluorimetry; assay type: ADME; procedure, shortened: as §2
T1 sequence (P05177 whole entry): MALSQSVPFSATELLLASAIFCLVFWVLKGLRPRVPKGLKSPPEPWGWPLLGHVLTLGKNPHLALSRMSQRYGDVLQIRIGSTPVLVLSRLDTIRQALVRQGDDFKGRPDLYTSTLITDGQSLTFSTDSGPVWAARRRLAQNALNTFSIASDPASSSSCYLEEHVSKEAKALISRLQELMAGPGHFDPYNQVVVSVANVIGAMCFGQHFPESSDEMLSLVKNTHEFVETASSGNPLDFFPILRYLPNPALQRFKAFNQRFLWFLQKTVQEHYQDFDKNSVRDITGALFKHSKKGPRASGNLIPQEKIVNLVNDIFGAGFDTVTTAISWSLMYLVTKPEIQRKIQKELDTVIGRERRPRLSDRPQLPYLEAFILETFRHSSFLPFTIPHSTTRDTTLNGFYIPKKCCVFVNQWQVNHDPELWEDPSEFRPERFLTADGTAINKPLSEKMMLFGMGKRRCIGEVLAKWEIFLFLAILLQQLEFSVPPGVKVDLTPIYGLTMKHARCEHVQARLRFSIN

[18] = tested on: Rattus norvegicus; test: Hypnotic activity in Sprague-Dawley rat assessed as non-rapid eye movement sleep at 3 mg/kg, po administered during active phase; assay type: functional; procedure, shortened: as §1
[19] = target: 5-hydroxytryptamine receptor 2B (Homo sapiens, UniProt P41595); test: Antagonist activity at human 5HT2B receptor expressed in human SH-SY5Y cells by FLIPR assay
Chain of 5-hydroxytryptamine receptor 2B (P41595 whole entry): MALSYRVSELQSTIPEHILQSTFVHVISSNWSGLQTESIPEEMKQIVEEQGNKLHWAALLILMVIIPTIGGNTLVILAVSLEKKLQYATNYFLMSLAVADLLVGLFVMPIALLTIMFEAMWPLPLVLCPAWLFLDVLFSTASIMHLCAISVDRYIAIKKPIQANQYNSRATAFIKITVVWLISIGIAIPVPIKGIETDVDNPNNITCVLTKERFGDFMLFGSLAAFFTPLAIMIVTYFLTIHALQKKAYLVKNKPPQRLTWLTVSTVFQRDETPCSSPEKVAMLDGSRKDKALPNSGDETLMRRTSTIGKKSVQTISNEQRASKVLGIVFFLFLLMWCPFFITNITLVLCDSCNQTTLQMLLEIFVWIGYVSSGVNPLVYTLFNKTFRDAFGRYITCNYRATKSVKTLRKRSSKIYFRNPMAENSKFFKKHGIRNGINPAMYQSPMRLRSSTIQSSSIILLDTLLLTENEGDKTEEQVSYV

[20] = tested on: Rattus norvegicus; test: Hypnotic activity in Sprague-Dawley rat assessed as non-rapid eye movement latency period at 10 mg/kg, po administered during active phase; assay type: functional; procedure, shortened: as §1
[21] = target: 5-hydroxytryptamine receptor 2A (Homo sapiens, UniProt P28223); test: Antagonist activity at human 5HT2A receptor expressed in HEK cells assessed as inhibition of intracellular calcium accumulation by aequorin assay; assay type: functional, cell-based, HEK293
Chain of 5-hydroxytryptamine receptor 2A (Homo sapiens, UniProt P28223) (P28223 whole entry): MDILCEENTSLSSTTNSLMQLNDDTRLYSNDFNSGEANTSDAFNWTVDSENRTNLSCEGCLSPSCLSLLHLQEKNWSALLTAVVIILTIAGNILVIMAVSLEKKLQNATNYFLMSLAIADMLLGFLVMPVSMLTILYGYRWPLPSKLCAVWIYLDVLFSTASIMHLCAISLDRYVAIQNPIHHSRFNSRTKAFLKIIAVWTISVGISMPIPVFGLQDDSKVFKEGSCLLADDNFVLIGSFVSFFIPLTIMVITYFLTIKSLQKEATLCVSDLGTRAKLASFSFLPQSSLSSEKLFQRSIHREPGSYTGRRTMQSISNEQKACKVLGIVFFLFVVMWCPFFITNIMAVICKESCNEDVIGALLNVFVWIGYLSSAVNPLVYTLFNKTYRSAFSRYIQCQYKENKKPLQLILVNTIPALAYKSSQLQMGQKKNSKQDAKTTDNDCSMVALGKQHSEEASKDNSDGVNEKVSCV

[22] = tested on: Rattus norvegicus; test: Hypnotic activity in Sprague-Dawley rat assessed as rapid eye movement latency period at 1 mg/kg, po administered during active phase; assay type: functional; procedure, shortened: as §1
[23] = target: Histamine H1 receptor (Homo sapiens, UniProt P35367); test: Antagonist activity against human histamine H1 receptor expressed in CHO cells by FLIPR assay; assay type: functional, cell-based
Chain of Histamine H1 receptor (Homo sapiens, UniProt P35367) (P35367 whole entry): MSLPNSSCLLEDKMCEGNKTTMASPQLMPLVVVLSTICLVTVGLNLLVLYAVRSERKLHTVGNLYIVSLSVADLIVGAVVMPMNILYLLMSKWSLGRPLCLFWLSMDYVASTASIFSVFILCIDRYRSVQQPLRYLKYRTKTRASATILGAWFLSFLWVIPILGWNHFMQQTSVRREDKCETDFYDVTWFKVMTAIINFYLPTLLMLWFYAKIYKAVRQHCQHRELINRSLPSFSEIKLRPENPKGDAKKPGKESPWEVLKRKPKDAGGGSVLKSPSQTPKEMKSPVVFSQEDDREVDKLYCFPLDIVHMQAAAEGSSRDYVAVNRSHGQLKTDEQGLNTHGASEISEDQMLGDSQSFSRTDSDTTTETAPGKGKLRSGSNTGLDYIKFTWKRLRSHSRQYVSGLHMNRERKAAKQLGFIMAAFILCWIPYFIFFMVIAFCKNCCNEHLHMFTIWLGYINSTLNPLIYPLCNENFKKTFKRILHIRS

[24] = tested on: Rattus norvegicus; test: Hypnotic activity in Sprague-Dawley rat assessed as total sleep time at 3 mg/kg, po administered during active phase; assay type: functional; procedure, shortened: as §1

| IC50 [4] | fraction unbound [5] | fraction unbound [6] | IC50 [11] | IC50 [12] | Ki [14] | Ki [15] | IC50 [17] | Ki [19] | Structure (SMILES) | Time [1] | Time [2] | Time [3] | Time [7] | Time [8] | Time [9] | Time [10] | Time [13] | Time [16] | Time [18] | Time [20] | other results |
| --- | --- | --- | --- | --- | --- | --- | --- | --- | --- | --- | --- | --- | --- | --- | --- | --- | --- | --- | --- | --- | --- |
| > 10000 nM | 0.182 | 0.031 | > 10000 nM | > 10000 nM | 33.9 nM | 4.68 nM | > 10000 nM | 158 nM | O=C(O)C1CCN(C2CC[C@]3(Cc4ccccc4Cc4ccccc43)C2)CC1 (some centres not stated) | 94.4 min | 104 min | 9.7 min | 77.9 min | 11 min | 51.4 min | 105.2 min | 83.8 min | 69.8 min | 94.2 min | 34.6 min | Ki [21]: 79.4 nM; Time [22]: 83.6 min; Ki [23]: 50.1 nM; Time [24]: 105.2 min |
| > 10000 nM | 0.171 | 0.04 | > 10000 nM | > 10000 nM | 33.9 nM | 14.1 nM | > 10000 nM | 794 nM | O=C(O)C1CN(C2CCC3(Cc4ccccc4Oc4ccccc43)C2)C1 (configuration not stated) | 120.7 min | 139.5 min | 13.3 min | 77.7 min | 15.1 min | 37.9 min | 155.7 min | 63.4 min | 37.8 min | 123.2 min | 31.5 min | Ki [21]: 31.6 nM; Time [22]: 67 min; Ki [23]: 50.1 nM; Time [24]: 138.3 min |
| > 10000 nM | 0.12 | 0.032 | > 10000 nM | > 10000 nM | 33.1 nM | 5.62 nM | > 10000 nM | 79.4 nM | O=C(O)C1CN(C2CC[C@]3(Cc4ccccc4Cc4ccccc43)C2)C1 (some centres not stated) | 98.1 min | 130.5 min | 10.7 min | 81.6 min | 16.1 min | 51.6 min | 145.2 min | 64.5 min | 58.1 min | 118.6 min | 33.5 min | Ki [21]: 15.8 nM; Time [22]: 77.8 min; Ki [23]: 6.31 nM; Time [24]: 134.7 min |
